According to ChEMBL document CHEMBL4376875, “Synthesis and Biological Evaluation of B-Cell Lymphoma 6 Inhibitors of N-Phenyl-4-pyrimidinamine Derivatives Bearing Potent Activities against Tumor Growth” (J Med Chem, 2020):
Active and inactive are the calls of the source. The rule behind the calls is not given here.

How the values were obtained:
[1] = tested on: SUD4; experiment: Induction of apoptosis in human SUDHL4 cells assessed as late apoptotic cells at 2.5 uM incubated for 48 hrs by annexin V-FITC and propidium iodide staining based flow cytometry analysis (reference value: 1.39%); type: functional
[2] = tested on: SUD4; experiment: Induction of apoptosis in human SUDHL4 cells assessed as early apoptotic cells at 1.25 uM incubated for 48 hrs by annexin V-FITC and propidium iodide staining based flow cytometry analysis (reference value: 2.62%); type: functional
[3] = tested on: Toledo; experiment: Effect on CDKN1A mRNA expression in BCL6-negative human Toledo cells at 1.25 to 5 uM incubated for 24 hrs by RT-PCR analysis; type: functional, cell-based
Procedure, shortened: (§1)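 Toledo cells (BCL6-independent) were exposed to 1.25, 2.50 or 5.00 μM for 24 h, then mRNA was collected. Target-gene transcripts were quantified by real-time quantitative PCR against vehicle control.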

[4] = tested on: DOHH-2; experiment: Antiproliferative activity against human DOHH2 cells assessed as reduction in cell viability incubated for 72 hrs by CCK8 assay; settings: DOHH-2, 72 h
[5] = organism: Mus musculus; settings: C57BL/6, 10 mg/kg
[6] = tested on: SUD4; experiment: Antiproliferative activity against human SUDHL4 cells assessed as living cells and S phase cells at 0.625 uM incubated for 48 hrs by Edu based flow cytometry analysis (reference value: 48.3%)
[7] = tested on: NCM460; experiment: Cytotoxicity against human NCM460 cells assessed as reduction in cell viability incubated for 72 hrs by CCK8 assay; settings: NCM460, 72 h
[8] = organism: Mus musculus; settings: C57BL/6, 10 mg/kg; remark: listed apart in the source
[9] = tested on: PNT1A; experiment: Cytotoxicity against human PNT1A cells assessed as reduction in cell viability incubated for 72 hrs by CCK8 assay
[10] = tested on: Farage; settings: Homo sapiens, 0.25 to 2 uM
[11] = tested on: SUD4; experiment: Induction of apoptosis in human SUDHL4 cells assessed as early apoptotic cells at 2.5 uM incubated for 48 hrs by annexin V-FITC and propidium iodide staining based flow cytometry analysis (reference value: 2.62%); type: functional
[12] = Toxicity in SCID mouse xenografted with human SUDHL4 cells assessed as adverse effect on heart morphology at 5 to 10 mg/kg, iv administered 3 days once for 15 days by H and E staining analysis; type: organism-based; settings: in vivo
Procedure, shortened: (§2)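 Male SCID mice, 6 weeks old, received 1 × 10⁷ SUDHL4 cells s.c. At about 100 mm³, mice were randomized (n = 7) to vehicle (20% 2-hydroxypropyl-β-cyclodextrin) or 5 or 10 mg/kg every 3 days i.v. for 15 days. Body weight and caliper volume (L × W² × 0.52) were recorded every 3 days. At sacrifice, tissues were fixed in 4% paraformaldehyde and paraffin-embedded for H&E or Ki67 IHC. Tumor mRNA was assayed by qPCR.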

[13] = Toxicity in SCID mouse xenografted with human SUDHL4 cells assessed as adverse effect on lungs morphology at 5 to 10 mg/kg, iv administered 3 days once for 15 days by H and E staining analysis; type: organism-based; settings: in vivo; procedure, shortened: as §2
[14] = Metabolic stability in human liver microsomes assessed as half life; type: ADME, Microsome
Procedure, shortened: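 Incubation with human liver microsomes. Intrinsic clearance was scaled to liver using 45 mg microsomal protein per g liver and 20 g liver per kg body weight. Half-life was also determined.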

[15] = tested on: SUD4; experiment: Antiproliferative activity against human SUDHL4 cells assessed as living cells and S phase cells at 2.5 uM incubated for 48 hrs by Edu based flow cytometry analysis (reference value: 48.3%)
[16] = tested on: SUD4; experiment: Antiproliferative activity against human SUDHL4 cells assessed as reduction in cell viability incubated for 72 hrs by CCK8 assay; settings: SU-DHL-4, 72 h
[17] = Toxicity in SCID mouse xenografted with human SUDHL4 cells assessed as reduction in body weight at 5 to 10 mg/kg, iv administered 3 days once for 15 days and measured every 3 days; type: organism-based; settings: in vivo; procedure, shortened: as §2
[18] = tested on: Farage; experiment: Antiproliferative activity against human Farage cells assessed as reduction in cell viability incubated for 72 hrs by CCK8 assay
[19] = tested on: SUD4; experiment: Antitumor activity against human SUDHL4 cells xenografted in SCID mouse assessed as reduction in tumor growth at 5 mg/kg, iv administered 3 days once for 15 days and measured every 3 days; type: functional, organism-based; procedure, shortened: as §2
[20] = tested on: Toledo; experiment: Antiproliferative activity against BCL6-negative human Toledo cells assessed as reduction in cell viability incubated for 72 hrs by CCK8 assay
[21] = tested on: Mus musculus; experiment: In vivo inhibition of GC formation in NP-CGG immunized C57BL/6 mouse assessed as splenic GC B cells (GL7+FAS+B220+) at 10 mg/kg, iv administered 3 days once for 12 days starting from 2 days after NP-CGG addition by flow cytometry (reference value: 1.97%); type: functional; parameters: scale not given: the % may be the effect or the level left
[22] = tested on: Mus musculus; experiment: Upregulation of CXCR4 mRNA expression in SCID mouse xenografted with human SUDHL4 cells at 5 to 10 mg/kg, iv administered 3 days once for 15 days by qPCR analysis; type: functional, organism-based; procedure, shortened: as §2
[23] = tested on: Toledo; settings: Homo sapiens, 0.25 to 2 uM
[24] = tested on: OCI-Ly7; experiment: Antiproliferative activity against human OCI-LY7 cells assessed as reduction in cell viability incubated for 72 hrs by CCK8 assay; settings: OCI-Ly7, 72 h
[25] = Toxicity in SCID mouse xenografted with human SUDHL4 cells assessed as adverse effect on spleen morphology at 5 to 10 mg/kg, iv administered 3 days once for 15 days by H and E staining analysis; type: organism-based; settings: in vivo; procedure, shortened: as §2
[26] = tested on: SUD4; experiment: Antitumor activity against human SUDHL4 cells xenografted in SCID mouse assessed as reduction in tumor volume at 5 mg/kg, iv administered 3 days once for 15 days and measured every 3 days by caliper analysis; type: functional, organism-based; procedure, shortened: as §2
[27] = tested on: Mus musculus; experiment: In vivo inhibition of GC formation in NP-CGG immunized C57BL/6 mouse assessed as proportion of Tfh cells (CXCR5+PD1+CD4+) at 10 mg/kg, iv administered 3 days once for 12 days starting from 2 days after NP-CGG addition by flow cytometry analysis (reference value: 2.25%); type: functional; parameters: scale not given: the % may be the effect or the level left
[28] = tested on: SUD4; experiment: Induction of apoptosis in human SUDHL4 cells assessed as late apoptotic cells at 0.625 uM incubated for 48 hrs by annexin V-FITC and propidium iodide staining based flow cytometry analysis (reference value: 1.39%); type: functional
[29] = tested on: L02; experiment: Cytotoxicity against human LO2 cells assessed as reduction in cell viability incubated for 72 hrs by CCK8 assay; settings: L02, 72 h
[30] = tested on: Mus musculus; experiment: Upregulation of ATR mRNA expression in SCID mouse xenografted with human SUDHL4 cells at 5 to 10 mg/kg, iv administered 3 days once for 15 days by qPCR analysis; type: functional, organism-based; procedure, shortened: as §2
[31] = Protein binding in human plasma assessed as unbound fraction; type: ADME, cell-free
Procedure, shortened: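 Human plasma protein binding was measured by a contract laboratory.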

[32] = tested on: Toledo; experiment: Effect on ATR mRNA expression in BCL6-negative human Toledo cells at 1.25 to 5 uM incubated for 24 hrs by RT-PCR analysis; type: functional, cell-based; procedure, shortened: as §1
[33] = Metabolic stability in human liver microsomes assessed as compound remaining measured after 60 mins; type: ADME, Microsome; settings: read-out: Stability

Question: Which Activity [1] does the source give for `COc1cc(Nc2nc(N3C[C@@H](C)N[C@@H](C)C3)ncc2F)ccc1NC(=O)c1ccc(C2=CCCC2)s1` here?
Answer: 67.3%

Question: And the Activity [2]?
Answer: 3.57%

Question: What about the Activity [3] of the same compound?
Answer: inactive

Question: And the IC50 [4]?
Answer: 1210 nM

Question: What about the inhibition [5] of the same compound?
Answer: Active

Question: What about the Activity [6] of the same compound?
Answer: 27.3%

Question: What about the IC50 [7] of the same compound?
Answer: 32.4 µM

Question: What about the inhibition [8] of the same compound?
Answer: Active

Question: And the IC50 [9]?
Answer: 8.13 µM

Question: And the inhibition [10]?
Answer: inactive

Question: And the Activity [11]?
Answer: 5.91%

Question: And the Activity [12]?
Answer: Non-Toxic

Question: What about the Activity [13] of the same compound?
Answer: Non-Toxic

Question: What about the half-life [14] of the same compound?
Answer: > 60 min

Question: And the Activity [15]?
Answer: 6.6%

Question: What about the IC50 [16] of the same compound?
Answer: 920 nM

Question: What about the Activity [17] of the same compound?
Answer: Non-Toxic

Question: And the IC50 [18]?
Answer: 1260 nM

Question: And the Activity [19]?
Answer: Active

Question: What about the IC50 [20] of the same compound?
Answer: 3.25 µM

Question: What about the Activity [21] of the same compound?
Answer: 0.45%

Question: And the Activity [22]?
Answer: Active

Question: And the inhibition [23]?
Answer: inactive

Question: What about the IC50 [24] of the same compound?
Answer: 1620 nM

Question: And the Activity [25]?
Answer: Non-Toxic

Question: What about the Activity [26] of the same compound?
Answer: Active

Question: What about the Activity [27] of the same compound?
Answer: 0.99%

Question: What about the Activity [28] of the same compound?
Answer: 3.35%

Question: What about the IC50 [29] of the same compound?
Answer: 13.1 µM

Question: And the Activity [30]?
Answer: Active

Question: And the fraction unbound [31]?
Answer: 0.076

Question: And the Activity [32]?
Answer: inactive

Question: And the remaining at 1 h [33]?
Answer: 102%
